# High-throughput results deposited in PubChem by several laboratories.
# RAD54 inh – inhibitors of human RAD54 branch migration. RAD54 Holliday junction branch migration, FAM/BHQ fluorescence. AID 602329. actives 0.14% (n = 360,000). inhibition, % at 10.4 µM. Q92698;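 active means mean normalized replicate activity at least 40 and at least half of replicates scoring 40 or more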;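 further: 0% = median of neutral control wells and 100% = median of positive control wells; inhibitors cause a drop in the FAM fluorescence signal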
# UBC13 inh – human UBC13 polyubiquitination inhibition. UBC13 polyubiquitin chain formation, TR-FRET. inhibition, % at 20 µM. actives 0.47% (n = 330,000). AID 485273; in the data active means inhibition above about 45%, passing the limit was not always enough
# Target sequence (P61088 whole entry, looked up): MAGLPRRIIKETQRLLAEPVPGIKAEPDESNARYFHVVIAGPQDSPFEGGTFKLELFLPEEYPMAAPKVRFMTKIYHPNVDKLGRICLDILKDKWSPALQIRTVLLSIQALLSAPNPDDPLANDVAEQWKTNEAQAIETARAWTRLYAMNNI
# DNA FID counter – displaces DNA intercalator in HCV helicase counter-screen; DNA fluorescent intercalator displacement, fluorescence; inhibition, % at 7.9 µM; actives 0.17% (n = 290,000); in the data active means inhibition above about 37%;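 further: 0% = vehicle and 100% = reference compound; higher means more ethidium bromide displaced from hairpin DNA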
# Apaf-1 inh – inhibitors of human Apaf-1 apoptosome; actives 0.71% (n = 330,000); reconstituted apoptosome caspase-3 activity, DEVD-Rh110 fluorescence; O14727; inhibition, % at 20 µM; active means inhibition of at least 40% at 20 µM;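 further: plate controls were DMSO wells for no effect and DEVD-CHO caspase inhibitor wells for full effect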
#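 Material: reconstituted apoptosome with Apaf-1, cytochrome c, caspase-9, procaspase-3, dATP. Technique: Rh110 fluorescence intensity. Buffer or medium: pH 7.5 Hepes buffer with CHAPS, BSA, DTT. Times: 30 min plus 50 min, RT.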
# Neddyl block – inhibitors of human cullin neddylation; P61081+Q13564; TR-FRET cullin neddylation, biochemical; calls only at 25 µM; actives 0.58% (n = 360,000); in the data active means inhibition above about 36%
# RAD52 anneal inh – inhibitors of human RAD52 DNA annealing; inhibition, % at 18.7 µM; recombinant RAD52 DNA annealing, FRET fluorescence; actives 0.46% (n = 360,000); P43351;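 active means every replicate showing at least 50% inhibition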
# Target sequence (P43351 whole entry, looked up): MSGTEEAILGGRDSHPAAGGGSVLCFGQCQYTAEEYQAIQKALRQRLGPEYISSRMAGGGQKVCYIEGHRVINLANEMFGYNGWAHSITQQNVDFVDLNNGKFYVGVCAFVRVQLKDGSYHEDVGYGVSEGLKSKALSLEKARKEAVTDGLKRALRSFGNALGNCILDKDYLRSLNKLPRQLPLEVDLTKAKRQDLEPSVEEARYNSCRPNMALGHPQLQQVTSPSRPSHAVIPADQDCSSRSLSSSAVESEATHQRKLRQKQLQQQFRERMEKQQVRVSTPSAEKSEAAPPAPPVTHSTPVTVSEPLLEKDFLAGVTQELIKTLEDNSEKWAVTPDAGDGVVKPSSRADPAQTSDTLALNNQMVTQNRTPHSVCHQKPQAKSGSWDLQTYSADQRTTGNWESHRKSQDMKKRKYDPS
# Casp3 counter – inhibits human caspase-3 in UBC13 counter-screen; shares compounds with UBC13 inh; Recombinant caspase-3, Caspase-Glo 3/7 luminescence, 60 min; inhibition, % at 20 µM; actives 4% (n = 1,400); AID 488856;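 active means mean inhibition across replicates above about 26%, limit read from the data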;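 further: plate controls were DMSO with caspase-3 for no effect and DMSO wells lacking enzyme for full effect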
# UBC13 conf – confirmation of human UBC13 polyubiquitin inhibitors; shares compounds with UBC13 inh; UBC13 polyubiquitination, TR-FRET, biochemical; inhibition, % at 10 µM; actives 68% (n = 1,400); AID 488859; in the data active means inhibition above about 45%
# Apaf-1 inh conf2 – confirmation of Apaf-1 inhibitors | shares compounds with Apaf-1 inh | actives 25% (n = 1,800) | inhibition, % at 20 µM | AID 504614 | reconstituted apoptosome, caspase-3 DEVD-Rh110 fluorescence;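 active means mean inhibition of at least 40% at 20 µM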;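 further: plate controls were DMSO wells for no effect and DEVD-CHO caspase inhibitor control wells for full effect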
# Rh110 interf inh – counter-screen for Apaf-1 inhibitors: fluorescence interference; shares compounds with Apaf-1 inh; Rh110 fluorescence interference, quenched caspase reaction; activation (fluorescence interference), % at 20 µM; 1,800 tested, under 10 active; AID 504615;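 active means signal rise of 40% or more at 20 µM, treated as a fluorescence artifact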
# Apaf1 inh interf – shows fluorescence interference in the Apaf-1 inhibitor assay format; AID 588538; IC50, µM; shares compounds with Apaf-1 inh; 460 tested, under 10 active; fluorescence interference counterscreen, Apaf-1 assay format; call rule not given here
# RAD52 DNA ctr – binds DNA, flagging false RAD52 inhibitor hits; shares compounds with RAD52 anneal inh; Salmon sperm DNA/acridine orange FP displacement, DNA binding; AC50, µM; actives 8% (n = 1,000); AID 652128;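 active means fitted half-maximal concentration for signal loss at or below twice the highest dose tested, in every separate run, actives reach about 64 µM in these data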
# * = called active by the depositor; i = inactive; . = no result shown. Hits are enriched below; roughly 1.6% of the tested compounds scored in any of these assays.
SMILES,RAD54 inh,UBC13 inh,DNA FID counter,Apaf-1 inh,Neddyl block,RAD52 anneal inh,Apaf-1 inh conf2,Rh110 interf inh,others
CCCCNC(=O)c1c(N)n(CCCOC)c2nc3ccccc3nc12,-12,3,-10,90*,.,.,50*,1,Apaf1 inh interf=>100
COC(=O)[C@@H]1[C@@H](CO)[C@@H]2Cn3c(ccc(-c4cccnc4)c3=O)[C@H]1N2S(=O)(=O)c1ccccc1F,1,.,.,.,.,-1,.,.,
O=C(Cc1ccccn1)N1CCCCN2[C@@H](CO)[C@H](c3ccc(-c4ccccc4)cc3)[C@@H]2C1,-1,.,.,.,.,-14,.,.,
CC(C)OCCCNC(=O)c1c(N)n(Cc2cccs2)c2nc3ccccc3nc12,-4,6,-18,95*,.,.,34,14,
COc1ccc(C#Cc2ccc([C@H]3[C@H](CO)N4CCCCN(C(=O)Cc5ccncc5)C[C@@H]34)cc2)cc1,-6,.,.,.,.,-73,.,.,
CC(C)CNC(=O)c1c(N)n(Cc2ccc3c(c2)OCO3)c2nc3ccccc3nc12,-11,16,-22,96*,.,.,34,-2,
CCOC(=O)c1c(NS(=O)(=O)c2ccccc2)n(CCCOC)c2nc3ccccc3nc12,.,-11,-19,96*,i,.,76*,4,Apaf1 inh interf=>100
NC(N)=N/N=C/c1ccc(N(c2ccccc2)c2ccccc2)cc1,0,107*,25,61*,i,89*,43*,3,Casp3 counter=-6;UBC13 conf=119*;Apaf1 inh interf=>100;RAD52 DNA ctr=i
COCCCn1c(N)c(C(=O)OCCOC)c2nc3ccccc3nc21,2,-10,-15,95*,.,.,16,12,
O=C1NC(=S)N(c2ccc(F)cc2)C(=O)/C1=C\c1ccoc1,-10,.,-10,.,i,.,.,.,
COCCOC(=O)c1c(N)n(Cc2ccc(OC)cc2)c2nc3ccccc3nc12,-5,-10,-21,66*,.,.,21,9,
COc1ccc(C#Cc2ccc([C@@H]3[C@H](CO)N4CCCCN(C(=O)Cc5ccncc5)C[C@@H]34)cc2)cc1,-5,.,.,.,.,-69,.,.,
CCN(CCO)c1ccc(N=Cc2c(O)n(C)c(=S)[nH]c2=O)cc1,-17,-252,-3,51*,i,-288,16,-7,
N#Cc1cccc(-c2ccc([C@H]3[C@H]4CN(C(=O)Cc5ccncc5)CCCCN4[C@H]3CO)cc2)c1,-3,.,.,.,.,-31,.,.,
COc1ccc(Cn2c(N)c(C(=O)NCc3ccco3)c3nc4ccccc4nc32)cc1OC,-16,-22,-34,66*,i,.,25,11,
COC(=O)[C@H]1[C@H](CO)[C@H]2Cn3c(ccc(-c4ccc(F)cc4)c3=O)[C@@H]1N2C(C)=O,0,.,.,.,.,5,.,.,
Cc1[nH]c2ccc(O)cc2c1CCN,2,19,.,-1,i,81*,.,.,RAD52 DNA ctr=i
COCCOC(=O)c1c(N)n(Cc2ccco2)c2nc3ccccc3nc12,-41,-11,-3,27,.,.,.,.,
O=C1C(=O)c2cccc3cccc1c23,.,-6,-5,8,i,-7,.,.,
Cc1ccc(OC(=O)N(C)C[C@H]2OCc3ccccc3-c3c(n(C)c4ccccc34)C(=O)N([C@H](C)CO)C[C@H]2C)cc1,.,.,.,.,.,8,.,.,
Cc1ccccc1-c1ccc([C@@H]2[C@H]3CN(C(=O)Cc4ccccn4)CCCCN3[C@H]2CO)cc1,3,.,.,.,.,-11,.,.,
C/C=C/c1ccc([C@H]2[C@@H](CO)N3CCCCN(C(=O)Cc4ccncc4)C[C@@H]23)cc1,-12,.,.,.,.,-4,.,.,
c1cncc(C2Nc3cccc4cccc(c34)N2)c1,15,-45,-4,42*,i,-15,11,1,
CCCCCn1c(NC(=O)c2ccco2)c(C(=O)OCC)c2nc3ccccc3nc21,-6,-36,-26,92*,.,.,49*,9,Apaf1 inh interf=>100
COC(=O)[C@H]1[C@H](CO)[C@H]2Cn3c(ccc(-c4ccc(F)cc4)c3=O)[C@@H]1N2Cc1ccccc1,1,.,.,.,.,-3,.,.,
SMILES,RAD54 inh,UBC13 inh,DNA FID counter,Apaf-1 inh,Neddyl block,RAD52 anneal inh,Apaf-1 inh conf2,Rh110 interf inh,others
CCCNC(=O)c1c(N)n(Cc2ccc3c(c2)OCO3)c2nc3ccccc3nc12,3,8,-6,83*,.,.,20,-4,
Nc1ccc(CC(N)c2csc(Nc3ncccn3)n2)cc1 (stereo unspecified),19,.,.,.,i,87*,.,.,RAD52 DNA ctr=i
COCCNC(=O)c1c(NC(=O)c2ccc(Br)o2)n(Cc2ccccc2)c2nc3ccccc3nc12,5,-16,-8,67*,.,.,25,-7,
CC(C)CNC(=O)c1c(N)n(Cc2ccco2)c2nc3ccccc3nc12,-3,-13,-9,45*,.,.,32,18,
CNc1ccc2nc3ccccc3[n+](C)c2c1,98*,i,-114,89*,i,-130,62*,9,Apaf1 inh interf=>100
Cc1ccc(C[n+]2c(-c3ccc(C)cc3)cc(-c3ccc(C)cc3)cc2-c2ccc(C)cc2)cc1,30,29,.,79*,.,.,37,7,
COC(=O)[C@@H]1[C@@H](CO)[C@@H]2Cn3c(ccc(-c4ccc(F)cc4)c3=O)[C@H]1N2Cc1ccccc1,1,.,.,.,.,-3,.,.,
COC(=O)c1c(N)n(Cc2ccc(OC)cc2)c2nc3ccccc3nc12,3,1,-11,33,.,.,.,.,
C[C@]12CCC3C(CC[C@H]4C[C@@H](O)CC[C@]34C)C1CC[C@@H]2OC(=O)[C@H](N)CCCCN (stereo partly specified),66*,105*,.,23,i,97*,.,.,Casp3 counter=2;UBC13 conf=106*;RAD52 DNA ctr=i
CCCCn1c(=O)c(C(=O)NCc2ccccc2)c(O)c2ccccc21,4,16,-9,-8,i,1,.,.,
CCCN1CCc2cccc3c2[C@H]1Cc1ccc(O)c(O)c1-3,35,-4,.,53*,i,.,13,10,
O=C(O)c1ccc(-[n+]2c(-c3ccccc3)cc(-c3ccccc3)cc2-c2ccccc2)cc1,-2,-3,.,-3,i,-7,.,.,
O=c1[nH]c2ccccc2n1C1CCN(CCCC(c2ccc(F)cc2)c2ccc(F)cc2)CC1,4,40,-3,56*,i,1,14,2,
